Laboratory results as given in ChEMBL document CHEMBL4118126, “An orally available, brain-penetrant CAMKK2 inhibitor reduces food intake in rodent model” (Bioorg Med Chem Lett, 2018).
pIC50: −log10 of the molar value. Converted amounts (≈) assume the structure as drawn.

Legend:
Insulin receptor = Insulin receptor (Homo sapiens, UniProt P06213); test: Inhibition of INSR (unknown origin); conditions: for pIC50: read-out: IC50; for IC50: read-out: pIC50 (converted)
Rattus norvegicus [1] = test: Reduction of food intake in Sprague-Dawley rat at 30 mg/kg, po administered 1 hr measured for 4 hrs; assay type: ADME, organism-based; conditions: in vivo
[2] = target: Calcium/calmodulin-dependent protein kinase kinase 2 (Mus musculus, UniProt Q8C078); test: Inhibition of CAMKK2 in mouse N39 cells assessed as decrease in AMPKalpha phosphorylation at T172 preincubated for 80 mins followed by […] addition by ELISA; assay type: cell-based
Calcium/calmodulin-dependent protein kinase kinase 2 (Mus musculus, UniProt Q8C078), sequence (Q8C078 whole entry): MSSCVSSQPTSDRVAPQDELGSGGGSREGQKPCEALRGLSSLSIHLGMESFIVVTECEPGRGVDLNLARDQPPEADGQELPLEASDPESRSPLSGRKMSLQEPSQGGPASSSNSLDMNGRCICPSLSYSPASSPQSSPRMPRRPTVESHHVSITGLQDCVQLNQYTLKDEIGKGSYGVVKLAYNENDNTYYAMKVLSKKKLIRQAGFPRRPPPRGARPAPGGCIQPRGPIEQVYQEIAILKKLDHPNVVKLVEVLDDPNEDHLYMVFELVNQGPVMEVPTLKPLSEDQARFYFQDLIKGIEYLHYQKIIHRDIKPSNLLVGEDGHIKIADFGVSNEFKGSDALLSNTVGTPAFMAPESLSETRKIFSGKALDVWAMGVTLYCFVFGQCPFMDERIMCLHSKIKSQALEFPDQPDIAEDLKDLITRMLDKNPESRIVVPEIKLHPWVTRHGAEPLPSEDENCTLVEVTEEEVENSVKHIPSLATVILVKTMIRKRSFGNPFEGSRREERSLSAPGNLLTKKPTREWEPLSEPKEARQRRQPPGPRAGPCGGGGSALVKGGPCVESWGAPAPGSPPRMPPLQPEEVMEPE
Procedure, shortened: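 Mouse N39 cells seeded ~1000 cells/well, cultured overnight at 37°C, 5% CO2, then exposed to compound in DMSO for 80 min before ionomycin stimulation ([…] as added). Cells were lysed in extraction buffer for 30 min on ice, then diluted into ice-cold lysis buffer containing protease and phosphatase inhibitors for MSD read-out.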

[3] = target: T1, Inhibitor of nuclear factor kappa-B kinase subunit alpha (Homo sapiens, UniProt O15111); test: Inhibition of IKK1 (unknown origin)
T1 sequence (O15111 whole entry): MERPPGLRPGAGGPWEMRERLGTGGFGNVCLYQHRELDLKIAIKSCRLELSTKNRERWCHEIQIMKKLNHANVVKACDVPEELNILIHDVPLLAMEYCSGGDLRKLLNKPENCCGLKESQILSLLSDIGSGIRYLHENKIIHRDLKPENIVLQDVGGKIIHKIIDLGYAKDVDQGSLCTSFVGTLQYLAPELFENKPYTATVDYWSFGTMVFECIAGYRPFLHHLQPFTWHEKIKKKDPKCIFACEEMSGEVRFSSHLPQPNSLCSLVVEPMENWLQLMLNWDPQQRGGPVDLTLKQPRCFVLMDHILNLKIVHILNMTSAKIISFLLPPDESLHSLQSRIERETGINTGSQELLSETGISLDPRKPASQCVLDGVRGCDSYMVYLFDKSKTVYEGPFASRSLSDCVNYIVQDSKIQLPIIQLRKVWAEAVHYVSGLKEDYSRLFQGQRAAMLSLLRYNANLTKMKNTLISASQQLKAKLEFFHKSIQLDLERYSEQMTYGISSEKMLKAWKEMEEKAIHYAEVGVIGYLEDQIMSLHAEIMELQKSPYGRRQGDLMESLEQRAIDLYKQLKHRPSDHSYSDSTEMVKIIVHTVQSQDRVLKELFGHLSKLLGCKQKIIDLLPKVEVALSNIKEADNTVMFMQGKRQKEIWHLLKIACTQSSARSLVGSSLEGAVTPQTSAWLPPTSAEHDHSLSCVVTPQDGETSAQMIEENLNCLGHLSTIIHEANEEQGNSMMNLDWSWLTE

[4] = Cmax in CD rat at 30 mg/kg, po; assay type: ADME, organism-based; set-up: dose 30 mg/kg, route oral; conditions: in vivo
[5] = target: Calcium/calmodulin-dependent protein kinase kinase 2 (Homo sapiens, UniProt Q96RR4); test: Inhibition of full-length human GST-tagged CAMKK2 using 5FAM-AKPKGNKDYHLQTCCGSLAYRRR-amide as substrate preincubated for 30 mins followed by substrate addition measured after 120 mins by fluorescence polarization assay
Calcium/calmodulin-dependent protein kinase kinase 2 (Homo sapiens, UniProt Q96RR4), sequence (Q96RR4 whole entry, the tested form may be a part): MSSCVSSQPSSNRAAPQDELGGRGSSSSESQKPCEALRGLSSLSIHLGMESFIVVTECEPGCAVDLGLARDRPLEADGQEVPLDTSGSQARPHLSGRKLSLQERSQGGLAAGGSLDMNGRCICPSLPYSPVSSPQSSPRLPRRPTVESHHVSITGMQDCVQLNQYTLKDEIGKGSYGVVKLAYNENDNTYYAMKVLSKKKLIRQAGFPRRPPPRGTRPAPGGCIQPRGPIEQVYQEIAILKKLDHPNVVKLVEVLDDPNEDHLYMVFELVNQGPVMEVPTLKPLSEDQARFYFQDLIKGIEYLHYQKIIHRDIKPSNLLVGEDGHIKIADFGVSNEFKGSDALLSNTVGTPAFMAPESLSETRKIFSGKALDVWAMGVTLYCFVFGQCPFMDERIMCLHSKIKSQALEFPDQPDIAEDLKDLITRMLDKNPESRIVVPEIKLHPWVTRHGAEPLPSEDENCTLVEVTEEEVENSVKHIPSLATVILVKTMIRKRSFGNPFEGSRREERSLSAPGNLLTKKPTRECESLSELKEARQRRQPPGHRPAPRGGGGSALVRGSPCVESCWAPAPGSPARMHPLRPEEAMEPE

[6] = target: T2, Discoidin domain-containing receptor 2 (Homo sapiens, UniProt Q16832); test: Inhibition of DDR2 (unknown origin)
T2 sequence (Q16832 whole entry): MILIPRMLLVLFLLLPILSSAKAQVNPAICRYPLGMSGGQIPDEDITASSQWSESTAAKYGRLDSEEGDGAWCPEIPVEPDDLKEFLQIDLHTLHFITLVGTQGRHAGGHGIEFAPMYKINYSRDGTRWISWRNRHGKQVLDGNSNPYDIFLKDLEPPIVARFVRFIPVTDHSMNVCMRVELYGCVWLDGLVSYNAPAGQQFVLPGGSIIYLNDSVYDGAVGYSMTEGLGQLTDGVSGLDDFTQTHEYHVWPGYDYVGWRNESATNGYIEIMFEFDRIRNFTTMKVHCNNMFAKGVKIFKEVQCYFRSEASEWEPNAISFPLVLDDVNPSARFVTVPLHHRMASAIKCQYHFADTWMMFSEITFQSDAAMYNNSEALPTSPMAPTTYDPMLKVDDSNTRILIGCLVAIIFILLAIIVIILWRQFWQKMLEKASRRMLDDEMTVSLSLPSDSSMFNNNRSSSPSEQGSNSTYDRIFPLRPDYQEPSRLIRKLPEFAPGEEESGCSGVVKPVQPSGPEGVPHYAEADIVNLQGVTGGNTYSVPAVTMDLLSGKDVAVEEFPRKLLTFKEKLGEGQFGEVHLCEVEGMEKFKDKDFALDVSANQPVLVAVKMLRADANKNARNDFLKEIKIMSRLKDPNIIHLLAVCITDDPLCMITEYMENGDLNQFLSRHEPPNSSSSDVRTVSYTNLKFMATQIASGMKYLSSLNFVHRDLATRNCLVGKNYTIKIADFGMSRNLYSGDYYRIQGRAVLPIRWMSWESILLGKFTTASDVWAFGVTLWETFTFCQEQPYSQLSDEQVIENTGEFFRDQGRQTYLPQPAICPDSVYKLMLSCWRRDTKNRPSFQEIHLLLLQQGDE

[7] = target: Mitogen-activated protein kinase 8 (Homo sapiens, UniProt P45983); test: Inhibition of JNK1 (unknown origin)
Mitogen-activated protein kinase 8, sequence (P45983 whole entry): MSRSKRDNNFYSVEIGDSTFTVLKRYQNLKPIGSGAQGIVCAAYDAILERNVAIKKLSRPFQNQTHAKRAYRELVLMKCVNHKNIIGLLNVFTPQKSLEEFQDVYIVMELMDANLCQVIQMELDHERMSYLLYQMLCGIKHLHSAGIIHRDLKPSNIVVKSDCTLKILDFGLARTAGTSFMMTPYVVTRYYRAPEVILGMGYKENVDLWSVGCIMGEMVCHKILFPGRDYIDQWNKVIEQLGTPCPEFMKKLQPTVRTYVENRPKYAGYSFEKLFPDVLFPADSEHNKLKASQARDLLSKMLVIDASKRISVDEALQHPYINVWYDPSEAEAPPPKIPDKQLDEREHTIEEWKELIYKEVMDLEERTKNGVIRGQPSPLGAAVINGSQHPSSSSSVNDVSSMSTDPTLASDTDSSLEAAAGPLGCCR

Aurora kinase A = target: T3, Aurora kinase A (Homo sapiens, UniProt O14965); test: Inhibition of aurora A (unknown origin)
T3 sequence (O14965 whole entry): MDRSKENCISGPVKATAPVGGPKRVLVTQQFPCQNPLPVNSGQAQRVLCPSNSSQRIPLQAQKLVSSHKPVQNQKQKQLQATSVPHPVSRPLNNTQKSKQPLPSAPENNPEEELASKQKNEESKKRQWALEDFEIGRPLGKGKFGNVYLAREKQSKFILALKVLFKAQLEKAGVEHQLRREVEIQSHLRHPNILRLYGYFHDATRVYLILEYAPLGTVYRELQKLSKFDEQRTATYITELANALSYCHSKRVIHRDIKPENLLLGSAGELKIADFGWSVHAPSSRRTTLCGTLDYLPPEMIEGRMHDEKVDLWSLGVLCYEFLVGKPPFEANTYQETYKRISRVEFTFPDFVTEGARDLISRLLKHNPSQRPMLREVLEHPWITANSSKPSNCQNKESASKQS

[8] = Solubility of the compound in pH 7.4 phosphate buffer saline after 1 hr by chemiluminescence nitrogen detection method; assay type: physicochemical; conditions: phosphate buffered saline
Procedure, shortened: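 Kinetic solubility: 10 mM DMSO stock diluted 1:20 into 10 mM phosphate-buffered saline pH 7.4, equilibrated 1 h at RT, filtered, and filtrate quantified by calibrated flow-injection chemiluminescent nitrogen detection.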

[9] = Ratio of drug level in brain to plasma in CD rat at 30 mg/kg, po; assay type: ADME, organism-based; conditions: read-out: BPR
Rattus norvegicus [10] = test: Inhibition of ghrelin-induced food intake in Sprague-Dawley rat at 30 mg/kg, po administered 1 hr followed by ghrelin addition measured for 4 hrs relative to control; assay type: functional
[11] = target: Phosphatidylinositol 4,5-bisphosphate 3-kinase catalytic subunit gamma isoform (Homo sapiens, UniProt P48736); test: Inhibition of PI3Kgamma (unknown origin)
Phosphatidylinositol 4,5-bisphosphate 3-kinase catalytic subunit gamma isoform, sequence (P48736 whole entry, canonical isoform): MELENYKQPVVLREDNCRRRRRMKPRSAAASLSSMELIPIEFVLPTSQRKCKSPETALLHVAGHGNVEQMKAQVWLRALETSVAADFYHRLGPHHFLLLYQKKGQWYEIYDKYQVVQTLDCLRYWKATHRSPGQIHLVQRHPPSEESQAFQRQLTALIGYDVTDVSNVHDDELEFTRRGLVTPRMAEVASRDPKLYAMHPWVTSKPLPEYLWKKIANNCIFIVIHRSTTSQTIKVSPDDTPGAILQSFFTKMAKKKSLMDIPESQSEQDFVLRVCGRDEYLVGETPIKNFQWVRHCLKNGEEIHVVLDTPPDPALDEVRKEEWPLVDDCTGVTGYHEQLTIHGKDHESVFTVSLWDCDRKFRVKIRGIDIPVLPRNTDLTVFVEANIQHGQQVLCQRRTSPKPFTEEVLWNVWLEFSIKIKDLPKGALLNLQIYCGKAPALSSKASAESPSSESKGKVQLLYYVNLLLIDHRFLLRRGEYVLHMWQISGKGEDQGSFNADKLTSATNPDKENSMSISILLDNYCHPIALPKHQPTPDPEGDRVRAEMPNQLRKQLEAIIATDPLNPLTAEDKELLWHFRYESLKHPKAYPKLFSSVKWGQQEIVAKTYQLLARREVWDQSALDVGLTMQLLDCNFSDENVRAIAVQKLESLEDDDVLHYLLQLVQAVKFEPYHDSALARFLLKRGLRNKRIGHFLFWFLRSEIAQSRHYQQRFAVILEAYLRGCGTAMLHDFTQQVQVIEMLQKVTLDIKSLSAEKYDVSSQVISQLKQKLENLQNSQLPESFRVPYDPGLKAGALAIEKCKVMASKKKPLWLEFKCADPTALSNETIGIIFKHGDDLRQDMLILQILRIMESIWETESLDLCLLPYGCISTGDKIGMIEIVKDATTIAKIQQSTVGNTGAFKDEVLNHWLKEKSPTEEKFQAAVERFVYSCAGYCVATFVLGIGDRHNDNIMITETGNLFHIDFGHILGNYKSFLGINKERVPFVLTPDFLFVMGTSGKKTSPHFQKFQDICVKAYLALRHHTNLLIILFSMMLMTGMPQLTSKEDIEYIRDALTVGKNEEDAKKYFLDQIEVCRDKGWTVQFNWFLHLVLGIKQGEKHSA

[12] = target: Glycogen synthase kinase-3 beta (Homo sapiens, UniProt P49841); test: Inhibition of GSK3beta (unknown origin)
Glycogen synthase kinase-3 beta, sequence (P49841 whole entry): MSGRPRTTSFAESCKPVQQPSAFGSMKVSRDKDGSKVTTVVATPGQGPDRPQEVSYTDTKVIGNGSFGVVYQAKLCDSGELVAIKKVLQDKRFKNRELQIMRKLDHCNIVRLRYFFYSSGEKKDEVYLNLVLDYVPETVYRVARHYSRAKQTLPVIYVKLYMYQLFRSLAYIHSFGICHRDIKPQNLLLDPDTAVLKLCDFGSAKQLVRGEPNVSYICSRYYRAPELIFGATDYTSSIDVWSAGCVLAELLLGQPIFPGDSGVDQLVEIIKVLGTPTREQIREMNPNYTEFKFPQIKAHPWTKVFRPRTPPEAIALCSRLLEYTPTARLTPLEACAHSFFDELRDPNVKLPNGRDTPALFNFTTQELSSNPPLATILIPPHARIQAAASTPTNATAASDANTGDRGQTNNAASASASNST

[13] = Cmax in CD rat at 10 mg/kg, po; assay type: ADME, organism-based; set-up: dose 10 mg/kg, route oral; conditions: in vivo
[14] = Ratio of drug level in brain to plasma in CD rat at 10 mg/kg, po; assay type: ADME, organism-based; conditions: read-out: BPR

Insulin receptor, sequence (P06213 28-758 limits assumed): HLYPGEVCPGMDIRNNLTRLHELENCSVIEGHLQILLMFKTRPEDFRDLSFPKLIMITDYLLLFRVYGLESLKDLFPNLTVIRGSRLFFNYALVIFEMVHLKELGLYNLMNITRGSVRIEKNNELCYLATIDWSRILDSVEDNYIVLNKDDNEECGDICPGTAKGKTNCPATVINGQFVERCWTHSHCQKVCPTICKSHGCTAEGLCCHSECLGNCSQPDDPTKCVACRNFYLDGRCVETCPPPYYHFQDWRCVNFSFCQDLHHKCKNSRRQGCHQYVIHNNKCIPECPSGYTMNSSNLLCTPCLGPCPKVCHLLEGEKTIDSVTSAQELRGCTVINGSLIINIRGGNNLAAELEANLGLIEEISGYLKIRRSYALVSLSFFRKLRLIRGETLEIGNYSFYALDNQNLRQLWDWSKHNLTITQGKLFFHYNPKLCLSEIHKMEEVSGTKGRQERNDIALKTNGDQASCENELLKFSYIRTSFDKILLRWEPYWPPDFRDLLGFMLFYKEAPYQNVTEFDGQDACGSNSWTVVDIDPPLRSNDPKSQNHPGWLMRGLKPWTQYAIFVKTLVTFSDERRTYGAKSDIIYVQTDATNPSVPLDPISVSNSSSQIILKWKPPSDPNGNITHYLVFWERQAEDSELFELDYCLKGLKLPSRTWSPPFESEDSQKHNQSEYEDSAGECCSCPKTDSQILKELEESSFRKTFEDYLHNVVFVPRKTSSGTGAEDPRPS
Insulin receptor, sequence (P06213 763-1382 limits assumed): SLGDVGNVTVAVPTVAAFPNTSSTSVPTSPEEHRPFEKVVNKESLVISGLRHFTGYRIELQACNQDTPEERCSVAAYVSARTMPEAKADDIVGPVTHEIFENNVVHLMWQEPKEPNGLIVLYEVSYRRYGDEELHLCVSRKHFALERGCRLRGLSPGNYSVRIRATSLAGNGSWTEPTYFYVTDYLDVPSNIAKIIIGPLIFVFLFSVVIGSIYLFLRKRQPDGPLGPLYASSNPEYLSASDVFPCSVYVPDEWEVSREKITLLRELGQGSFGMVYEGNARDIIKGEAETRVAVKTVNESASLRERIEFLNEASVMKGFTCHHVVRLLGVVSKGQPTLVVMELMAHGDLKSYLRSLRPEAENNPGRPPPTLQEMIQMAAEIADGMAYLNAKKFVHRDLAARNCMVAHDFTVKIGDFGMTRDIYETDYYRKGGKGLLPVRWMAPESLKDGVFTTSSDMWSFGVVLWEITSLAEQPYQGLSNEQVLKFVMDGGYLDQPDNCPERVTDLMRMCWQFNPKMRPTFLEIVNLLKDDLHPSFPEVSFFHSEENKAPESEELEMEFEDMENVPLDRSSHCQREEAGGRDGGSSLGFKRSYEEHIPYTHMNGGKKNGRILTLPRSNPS

Structure (SMILES) | pIC50 (Insulin receptor) | IC50 (Insulin receptor) [nM] | pIC50 [2] | pIC50 [3] | Cmax [4] [ng/mL] | pIC50 [5] | pIC50 [6] | pIC50 [7] | pIC50 (Aurora kinase A) | solubility at 1 h [8] [µM] | Kp [9] | pIC50 [11] | pIC50 [12] | Cmax [13] [ng/mL] | Kp [14] | Activity (Rattus norvegicus [1]) | inhibition in vivo at 30 mg/kg (Rattus norvegicus [10]) [%]
Cc1cc(OCCN2CCOCC2)ccc1-c1cc2c(-c3ccc(C#N)c(C(C)C)c3)ccnc2[nH]1 | < 5.00 | > 10000 | 6.30 | < 4.60 | 964 | 8.20 | < 5.00 | < 5.00 | < 5.00 | < 1 | 0.9 |  |  |  |  | Non-Toxic | 40
Cc1cc(OCCN2CCOCC2)ccc1-c1cc2c(-c3ccc(C#N)cc3)ccnc2[nH]1 | < 5.00 | > 10000 | 5.10 | < 4.50 |  | 6.60 to 7.00 | < 5.00 | 4.70 | < 5.00 | 9 (≈ 3.95 µg/mL) |  |  |  |  |  |  | 
Cc1cc(OCCN2CCOCC2)ccc1-c1cc2c(-c3ccc(C(N)=O)c(C(C)C)c3)ccnc2[nH]1 |  | 398 | 7.20 | 5.60 | 374 | 8.10 to 9.10 |  | 5.70 |  | 4 (≈ 1.99 µg/mL) | 0.6 |  |  |  |  |  | 
Cc1ccc(CN2CCOCC2)cc1-c1cc2c(-c3ccc(C#N)cc3)ccnc2[nH]1 | < 5.00 | > 10000 | 5.60 | < 4.60 |  | 6.40 to 7.10 | < 5.00 | < 5.00 | < 5.00 | 2 (≈ 0.817 µg/mL) |  |  |  |  |  |  | 
Cc1ccc(CN2CCOCC2)cc1-c1cc2c(-c3ccc(C#N)c(C(C)C)c3)ccnc2[nH]1 | < 5.00 | > 10000 | 6.40 | 5.60 | 127 | 7.90 | < 5.00 | 5.10 | < 5.00 | 1 (≈ 0.451 µg/mL) | 0.6 |  |  |  |  |  | 
COc1ccccc1Nc1ncc(F)c(-c2ccc(C(N)=O)c(C(C)C)c2)n1 |  |  | 5.50 |  |  | 6.50 to 7.40 |  | 5.50 |  | 11 (≈ 4.18 µg/mL) |  | < 5.00 | 5.10 |  |  |  | 
COc1ccccc1-c1cc2c(-c3ccc(C(N)=O)c(C4CCCC4)c3)ccnc2[nH]1 |  | 794 | 7.00 | 5.60 |  | 8.70 |  | 5.70 |  | 7 (≈ 2.88 µg/mL) |  |  |  | 35 | 3.2 |  | 

Further lines, with some results ahead:

pIC50 (Insulin receptor) | IC50 (Insulin receptor) [nM] | pIC50 [2] | pIC50 [3] | Cmax [4] [ng/mL] | pIC50 [5] | pIC50 [6] | pIC50 [7] | pIC50 (Aurora kinase A) | solubility at 1 h [8] [µM] | Kp [9] | pIC50 [11] | pIC50 [12] | Cmax [13] [ng/mL] | Kp [14] | Structure (SMILES) | Activity (Rattus norvegicus [1]) | inhibition in vivo at 30 mg/kg (Rattus norvegicus [10]) [%]
 |  | 6.00 |  |  | 8.70 |  | 5.50 |  | > 367 |  | 5.80 | 4.80 |  |  | COc1ccccc1Nc1nccc(-c2ccc(C(=O)O)c(C(C)C)c2)n1 |  | 
 |  | 6.40 |  |  | 8.10 to 9.00 |  | 5.50 |  | 97 (≈ 37 µg/mL) |  | 5.20 | 5.10 |  |  | COc1ccccc1Nc1ncc(F)c(-c2ccc(C(=O)O)c(C(C)C)c2)n1 |  | 
 |  | 6.20 |  |  | 7.60 to 8.10 |  | 6.00 |  | 3 (≈ 1.1 µg/mL) |  | 7.00 | 7.50 |  |  | NC(=O)c1ccc(-c2ccnc(Nc3cccc(-c4ccccc4)c3)n2)cc1 |  | 
 |  | < 5.00 |  |  | 6.60 to 7.90 |  | < 5.00 |  | 7 (≈ 2.78 µg/mL) |  | 5.10 | < 4.60 |  |  | COc1ccc(-c2ccccc2)cc1Nc1nccc(-c2ccc(C(N)=O)cc2)n1 |  | 
 |  | 5.10 |  |  | 7.00 to 8.10 |  | 6.40 |  | 14 (≈ 5.14 µg/mL) |  | 7.90 | 6.40 |  |  | O=C(O)c1ccc(-c2ccnc(Nc3cccc(-c4ccccc4)c3)n2)cc1 |  | 
